From ChEMBL document CHEMBL1132997, “Bis(phenazine-1-carboxamides): structure-activity relationships for a new class of dual topoisomerase I/II-directed anticancer drugs” (J Med Chem, 2000) come the findings set out here.

For assay [1], the system named is MCF7. The assay is described as follows: 50% inhibition of cell growth against MCF-7 cell line. The class given is functional. The note with it: Homo sapiens. The method in brief:
(§1)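 Tested in the NCI human tumour cell line panel. GI50 (nM) is the drug concentration inhibiting cell growth to 50% of controls. The panel mean ("Mid") is the average GI50 over the whole cell line panel.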

Assay [2] deals with HCT-116. The assay is described as follows: 50% inhibition of cell growth against HCT116 cell line. The format is functional. The note with it: Homo sapiens. The method in brief: as §1
Assay [3] has as its system HT-29. Description: 50% inhibition of cell growth against HT-29 cell line. As to conditions: Homo sapiens. The class given is functional. The method in brief: as §1
The subject of assay [4] is NCI/ADR-RES. Description: 50% inhibition of cell growth against NCI/ADRcell line. The class given is functional. The note with it: Homo sapiens. The method in brief: as §1
The nature of assay [5]: The average concentration resulting in inhibition of cell growth to 50% whole cell line panel. The class given is functional. In a few lines:
as §1

The subject of assay [6] is Jurkat. The assay is described as follows: Inhibitory activity against wild-type human Jurkat leukemia cells. The format is functional, cell-based. The method in brief:
(§2)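 Growth inhibition in microculture with drug present throughout. Seeding was 4.5 × 10³ P388, 10³ Lewis lung or 3.75 × 10³ wild-type Jurkat cells per well. Exposure was 3 days for P388 and 4 days for the others. IC50 (nM) is the drug concentration reducing cell number to 50% of control cultures. Each value averages at least two independent duplicate determinations; CV 15–22%.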

Assay [7] has as its system CAKI-1. The assay is described as follows: 50% inhibition of cell growth against CAK1 cell line. The format is functional. As to conditions: Homo sapiens. The method in brief: as §1
Assay [8] concerns Lewis lung carcinoma cell line. Description: Inhibitory activity against Murine Lewis lung carcinoma cells. The note with it: Mus musculus. The class given is functional, cell-based. The method in brief: as §2
The test system of assay [9] is P388. Description: Inhibitory activity against Murine P388 leukemia cells. The format is functional, cell-based. The note with it: Mus musculus. In a few lines: as §2
Assay [10] has as its system SK-OV-3. Description: 50% inhibition of cell growth against SKOV-3 cell line. The format is functional. The note with it: Homo sapiens. The method in brief: as §1

Turning to `COc1cccc2nc3cccc(C(=O)NCCCN(C)CCCNC(=O)c4cccc5nc6cccc(OC)c6nc45)c3nc12`, the GI50 in [1] was 47 nM; in assay [2], less than 10 nM; in [3], 35 nM; in assay [4], 21000 nM; in [5], 575 nM; in assay [7], 1420 nM. Also, growth in assay [10] was halved (GI50) at 1560 nM. Moreover, the IC50 in assay [6] turned out to be 124 nM; in assay [8] it was 160 nM; in assay [9] it was 815 nM.
For the compound `COc1ccc2nc3c(C(=O)NCCCN(C)CCCNC(=O)c4cccc5nc6cc(OC)ccc6nc45)cccc3nc2c1`, the GI50 stood at 2000 nM in assay [1]; 37 nM in assay [2]; 93 nM in assay [3]; 20000 nM in [4]; 4170 nM in assay [5]; 3020 nM in [7]. In [10], this compound registered a GI50 of 9660 nM. For the same compound, the IC50 came to 195 nM in assay [6], 64 nM in assay [8] and 600 nM in [9].

Usually GI50 stands for the concentration at which growth is held to half of that of the control. The IC50 is the concentration that inhibits the measured activity by half.
